Test results: ChEMBL document CHEMBL4145444, “Investigating the structure-activity relationships of N'-[(5-nitrofuran-2-yl) methylene] substituted hydrazides against Trypanosoma cruzi to design novel active compounds” (Eur J Med Chem, 2018)
One block for each compound: values may come before it.

Experiments:
[1] = system: Trypanosoma cruzi; experiment: Antitrypanosomal activity against Trypanosoma cruzi Colombiana Tc1 epimastigotes measured after 72 hrs; type: functional, organism-based; details: for IC50: Trypanosoma cruzi, Colombiana, 72 h
Method in brief: (§1)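 Exponentially growing epimastigotes (1.0*10^7 parasites/mL) cultured in LIT-FCS medium with compound from 0.4 to 300.0 µM, added from DMSO stock (DMSO ≤1.0%), 72 h at 28 °C. Viable parasites read by absorbance at 562 nm. PGI computed against untreated culture after subtracting compound/medium blanks. IC50 from sigmoid dose-response fit using at least six concentrations. Triplicates, at least two independent experiments.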

[2] = system: Trypanosoma cruzi; experiment: Antitrypanosomal activity Trypanosoma cruzi Bug 2149 cl10 Tc5 epimastigotes measured after 72 hrs; type: functional, organism-based; details: for IC50: Trypanosoma cruzi, Bug 2149 cl10, CL1-0, 72 h
Method in brief: as §1, with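 “°C.” for “°C. Viable parasites read by absorbance at 562 nm.”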

[3] = system: Trypanosoma cruzi; experiment: Antitrypanosomal activity Trypanosoma cruzi Y Tc2 epimastigotes measured after 72 hrs; type: functional, organism-based; details: for IC50: Trypanosoma cruzi, Y, 72 h; method in brief: as §1
[4] = system: Trypanosoma cruzi; experiment: Antitrypanosomal activity against Trypanosoma cruzi Silvio X10 cl1 Tc1 epimastigotes measured after 72 hrs; type: functional, organism-based; details: for IC50: Trypanosoma cruzi, Silvio X10 cl1, 72 h
Method in brief: as §1, with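 “°C.” for “°C. Viable parasites read by absorbance at 562 nm.”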

[5] = Selectivity index, ratio of CC50 for cytotoxicity against human U2OS cells to IC50 for Trypanosoma cruzi Y Tc2 amastigotes infected in human U2OS cells; type: toxicity, cell-based; details: read-out: Ratio CC50/IC50
Method in brief: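 Ratio of U2OS CC50 to Y-strain amastigote IC50, both from the same 72 h Draq5-stained HCS assay in infected U2OS cells (2-fold series up to 200 μM, 1% DMSO).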

[6] = system: Trypanosoma cruzi; experiment: Antitrypanosomal activity against Trypanosoma cruzi Y Tc2 amastigotes infected in human U2OS cells up to 200 uM after 72 hrs by Draq5 staining based HCS analysis relative to control; type: functional
Method in brief: (§2)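 U2OS cells (700/well, high-glucose DME, 10% FBS) seeded and incubated 24 h. Then infected with 2,800 Y-strain trypomastigotes harvested from LLC-MK2 cells. On day 3, 14-point 2-fold dilutions added, top 200 μM, 1% DMSO, 72 h. Fixed in 4% PFA, Draq5 stained, imaged at 20x. Infection ratio normalized to DMSO-mock infected and uninfected controls. IC50 by sigmoidal variable-slope fit. Doublets, duplicate experiments.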

[7] = Cytotoxicity against human U2OS cells assessed as reduction in cell viability; type: cell-based
[8] = system: Trypanosoma cruzi; experiment: Antitrypanosomal activity against Trypanosoma cruzi Y Tc2 amastigotes infected in human U2OS cells after 72 hrs by Draq5 staining based HCS analysis; type: functional, organism-based; method in brief: as §2

SMILES: CC(C)c1ccc(C(=O)N/N=C/c2ccc([N+](=O)[O-])o2)cc1
- log1/IC50 [1]: 5.22

SMILES: CCCCCCCCC(=O)N/N=C/c1ccc([N+](=O)[O-])o1
- log1/IC50 [1]: 5.09
- IC50 [1]: 8.07 µM

SMILES: CCCOc1ccc(C(=O)N/N=C/c2ccc([N+](=O)[O-])o2)cc1
- log1/IC50 [1]: 5.28
- IC50 [1]: 5.26 µM

SMILES: Cc1cccc(C(=O)N/N=C/c2ccc([N+](=O)[O-])o2)c1
- log1/IC50 [1]: 5.07
- IC50 [1]: 8.53 µM

SMILES: CC(C)(C)OC(=O)N/N=C/c1ccc([N+](=O)[O-])o1
- log1/IC50 [1]: 5.13
- IC50 [1]: 7.41 µM

SMILES: O=C(N/N=C/c1ccc([N+](=O)[O-])o1)c1cccc([N+](=O)[O-])c1
- log1/IC50 [2]: 4.52
- IC50 [2]: 30.4 µM
- log1/IC50 [3]: 4.36
- IC50 [3]: 44.1 µM
- log1/IC50 [1]: 4.39
- IC50 [1]: 40.6 µM
- log1/IC50 [4]: 4.28
- IC50 [4]: 52.3 µM

SMILES: O=C(N/N=C/c1ccc([N+](=O)[O-])o1)c1ccccc1
- log1/IC50 [1]: 4.95
- IC50 [1]: 11.3 µM

SMILES: O=C(Cn1ccnc1[N+](=O)[O-])NCc1ccccc1 [BENZNIDAZOLE]
- IC50 [1]: 47.9 µM
- Emax [6]: 85.2%
- CC50 [7]: > 200 µM
- IC50 [8]: 64.3 µM

SMILES: O=C(N/N=C/c1ccc([N+](=O)[O-])o1)c1ccccc1Oc1ccccc1
- log1/IC50 [1]: 5.24
- IC50 [1]: 5.79 µM

SMILES: O=C(Cc1ccccc1)N/N=C/c1ccc([N+](=O)[O-])o1
- log1/IC50 [1]: 5
- IC50 [1]: 10.1 µM

SMILES: Cc1ccc(C(=O)N/N=C/c2ccc([N+](=O)[O-])o2)cc1
- log1/IC50 [1]: 4.92
- IC50 [1]: 11.9 µM

SMILES: CN(C)c1ccc(C(=O)N/N=C/c2ccc([N+](=O)[O-])o2)cc1
- log1/IC50 [1]: 4.07
- IC50 [1]: 85.5 µM

SMILES: O=C(N/N=C/c1ccc([N+](=O)[O-])o1)c1ccc(Cl)cc1
- log1/IC50 [1]: 5.06
- IC50 [1]: 8.64 µM

SMILES: O=C(N/N=C/c1ccc([N+](=O)[O-])o1)C1CCCC1
- log1/IC50 [1]: 5.01
- IC50 [1]: 9.67 µM

SMILES: COc1ccc(C(=O)N/N=C/c2ccc([N+](=O)[O-])o2)cc1OC
- log1/IC50 [2]: 4.76
- IC50 [2]: 17.2 µM
- log1/IC50 [3]: 4.85
- IC50 [3]: 14.2 µM
- log1/IC50 [1]: 4.58
- IC50 [1]: 26.6 µM
- log1/IC50 [4]: 4.56
- IC50 [4]: 27.3 µM

SMILES: COc1ccc(C(=O)N/N=C/c2ccc([N+](=O)[O-])o2)cc1
- log1/IC50 [1]: 5.09
- IC50 [1]: 8.08 µM

SMILES: CCCc1ccc(C(=O)N/N=C/c2ccc([N+](=O)[O-])o2)cc1
- log1/IC50 [1]: 5.14
- IC50 [1]: 7.25 µM

More lines, main results first:

- log1/IC50 [3]: 5.01
- IC50 [3]: 9.74 µM
SMILES: CCOc1ccc(C(=O)N/N=C/c2ccc([N+](=O)[O-])o2)cc1
- log1/IC50 [2]: 5.2
- IC50 [2]: 6.26 µM
- log1/IC50 [1]: 4.94
- IC50 [1]: 11.6 µM
- log1/IC50 [4]: 4.86
- IC50 [4]: 13.8 µM

- log1/IC50 [3]: 5.93
- IC50 [8]: 0.71 µM
SMILES: O=C(N/N=C/c1ccc([N+](=O)[O-])o1)c1ccc(-c2ccccc2)cc1
- log1/IC50 [2]: 5.74
- selectivity ratio [5]: 154
- log1/IC50 [1]: 5.51
- IC50 [1]: 3.06 µM
- Emax [6]: 97.8%
- CC50 [7]: 109 µM
- log1/IC50 [4]: 5.71

- log1/IC50 [3]: 5.26
- IC50 [3]: 5.51 µM
- IC50 [8]: 1.06 µM
SMILES: O=C(N/N=C/c1ccc([N+](=O)[O-])o1)c1cccs1
- log1/IC50 [2]: 5.16
- IC50 [2]: 6.87 µM
- selectivity ratio [5]: 53.9
- log1/IC50 [1]: 4.82
- IC50 [1]: 15.1 µM
- Emax [6]: 94.5%
- CC50 [7]: 57.2 µM
- log1/IC50 [4]: 4.89
- IC50 [4]: 12.8 µM

- log1/IC50 [3]: 4.98
- IC50 [3]: 10.6 µM
SMILES: O=C(N/N=C/c1ccc([N+](=O)[O-])o1)c1cccc(C(F)(F)F)c1
- log1/IC50 [2]: 4.84
- IC50 [2]: 14.6 µM
- log1/IC50 [1]: 5
- IC50 [1]: 9.98 µM
- log1/IC50 [4]: 4.59
- IC50 [4]: 25.5 µM

- IC50 [8]: 2.9 µM
SMILES: O=C(N/N=C/c1ccc([N+](=O)[O-])o1)C1CCCCC1
- selectivity ratio [5]: 8.77
- log1/IC50 [1]: 4.99
- IC50 [1]: 10.2 µM
- Emax [6]: 119%
- CC50 [7]: 25.4 µM

- log1/IC50 [3]: 3.52
- IC50 [8]: 4.26 µM
SMILES: O=C(N/N=C/c1ccc([N+](=O)[O-])o1)c1ccc(O)cc1 [NIFUROXAZIDE]
- log1/IC50 [2]: 3.52
- selectivity ratio [5]: 10.7
- log1/IC50 [1]: 3.73
- IC50 [1]: 188 µM
- Emax [6]: 91.9%
- CC50 [7]: 45.7 µM
- log1/IC50 [4]: 3.52

- log1/IC50 [3]: 4.76
- IC50 [3]: 17.3 µM
SMILES: Cc1nnsc1C(=O)N/N=C/c1ccc([N+](=O)[O-])o1
- log1/IC50 [2]: 4.73
- IC50 [2]: 18.7 µM
- log1/IC50 [1]: 4.85
- IC50 [1]: 14.2 µM
- log1/IC50 [4]: 4.47
- IC50 [4]: 34.1 µM

- IC50 [8]: 4.62 µM
SMILES: CC(=O)N/N=C/c1ccc([N+](=O)[O-])o1 [NIHYDRAZONE]
- selectivity ratio [5]: 8.49
- log1/IC50 [1]: 5.02
- IC50 [1]: 9.52 µM
- Emax [6]: 98.7%
- CC50 [7]: 39.2 µM

- log1/IC50 [3]: 4.6
- IC50 [3]: 24.9 µM
SMILES: O=C(N/N=C/c1ccc([N+](=O)[O-])o1)c1ccco1
- log1/IC50 [2]: 5
- IC50 [2]: 9.99 µM
- log1/IC50 [1]: 4.88
- IC50 [1]: 13.1 µM
- log1/IC50 [4]: 4.75
- IC50 [4]: 17.9 µM

- log1/IC50 [3]: 5.46
- IC50 [8]: 1.46 µM
SMILES: CCCCOc1ccc(C(=O)N/N=C/c2ccc([N+](=O)[O-])o2)cc1
- log1/IC50 [2]: 5.37
- selectivity ratio [5]: 31.9
- log1/IC50 [1]: 5.54
- IC50 [1]: 2.86 µM
- Emax [6]: 115%
- CC50 [7]: 46.6 µM
- log1/IC50 [4]: 5.29

- log1/IC50 [3]: 5.04
- IC50 [3]: 9.11 µM
SMILES: CCc1ccc(C(=O)N/N=C/c2ccc([N+](=O)[O-])o2)cc1
- log1/IC50 [2]: 5.02
- IC50 [2]: 9.53 µM
- log1/IC50 [1]: 5.18
- IC50 [1]: 6.55 µM
- log1/IC50 [4]: 4.91
- IC50 [4]: 12.3 µM

- IC50 [8]: 2.61 µM
SMILES: CCCCCC(=O)N/N=C/c1ccc([N+](=O)[O-])o1
- selectivity ratio [5]: 7.39
- log1/IC50 [1]: 5.12
- IC50 [1]: 7.58 µM
- Emax [6]: 115%
- CC50 [7]: 19.3 µM

- IC50 [8]: 1.43 µM
SMILES: CC(C)(C)c1ccc(C(=O)N/N=C/c2ccc([N+](=O)[O-])o2)cc1
- selectivity ratio [5]: > 140
- log1/IC50 [1]: 5.21
- IC50 [1]: 6.1 µM
- Emax [6]: 98.4%
- CC50 [7]: > 200 µM

- IC50 [8]: 1.77 µM
SMILES: N#Cc1ccc(C(=O)N/N=C/c2ccc([N+](=O)[O-])o2)cc1
- selectivity ratio [5]: 12.1
- log1/IC50 [1]: 4.69
- IC50 [1]: 20.2 µM
- Emax [6]: 95.5%
- CC50 [7]: 21.4 µM

- log1/IC50 [3]: 5.51
- IC50 [8]: 1.33 µM
SMILES: CCCCc1ccc(C(=O)N/N=C/c2ccc([N+](=O)[O-])o2)cc1
- log1/IC50 [2]: 5.33
- selectivity ratio [5]: 14.7
- log1/IC50 [1]: 5.61
- IC50 [1]: 2.45 µM
- Emax [6]: 115%
- CC50 [7]: 19.6 µM
- log1/IC50 [4]: 5.32

- log1/IC50 [3]: 5.15
- IC50 [3]: 7.15 µM
- IC50 [8]: 1.87 µM
SMILES: O=C(N/N=C/c1ccc([N+](=O)[O-])o1)c1ccc2ccccc2c1
- log1/IC50 [2]: 5
- IC50 [2]: 9.9 µM
- selectivity ratio [5]: 34.3
- log1/IC50 [1]: 5.12
- IC50 [1]: 7.58 µM
- Emax [6]: 97%
- CC50 [7]: 64.2 µM
- log1/IC50 [4]: 5.02
- IC50 [4]: 9.59 µM

- log1/IC50 [3]: 4.09
- IC50 [3]: 80.2 µM
SMILES: N#CCC(=O)N/N=C/c1ccc([N+](=O)[O-])o1
- log1/IC50 [2]: 4.56
- IC50 [2]: 27.4 µM
- log1/IC50 [1]: 4.22
- IC50 [1]: 60.6 µM
- log1/IC50 [4]: 4.39
- IC50 [4]: 40.5 µM
